Measured values from ChEMBL document CHEMBL4017491, “Phthalazino[1,2-b]quinazolinones as p53 Activators: Cell Cycle Arrest, Apoptotic Response and Bak-Bcl-xl Complex Reorganization in Bladder Cancer Cells” (J Med Chem, 2017).
Activity calls are given as the source filed them. No cut-off for these calls is given here.

Experiments:
T-24 [1] = experiment: Induction of apoptosis in human T24 cells assessed as necrotic cells at 10 uM by Annexin V-FITC/propidium iodide based flow cytometric analysis (reference value: 8.53%); assay type: functional
T-24 [2] = experiment: Induction of apoptosis in human T24 cells assessed as late apoptotic cells at 1 uM by Annexin V-FITC/propidium iodide based flow cytometric analysis (reference value: 0.193%); assay type: functional
T-24 [3] = experiment: Effect on Bcl-xl protein expression in human T24 cells at 1 to 10 uM after 24 hrs by Western bot method; assay type: functional, cell-based
Outline: (§1)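 T24 cells, 3 × 10^5 per well, grown to 85−95% confluence, then exposed to 0−10 μM for 24 h. Whole-cell extracts in sample buffer run on SDS-polyacrylamide gels and transferred to nitrocellulose. Blots probed with primary antibodies and AP-linked anti-rabbit IgG, detected by ECL. Blots stripped and reprobed for β-actin as loading control.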

T-24 [4] = experiment: Induction of apoptosis in human T24 cells assessed as necrotic cells at 1 uM by Annexin V-FITC/propidium iodide based flow cytometric analysis (reference value: 8.53%); assay type: functional
[5] = biological target: Cellular tumor antigen p53 (Homo sapiens) (UniProt P04637); experiment: Activation of p53 in human T24 cells assessed as p53 phosphorylation after 24 hrs by Western blot analysis; assay type: cell-based; outline: as §1
Cellular tumor antigen p53 (Homo sapiens), sequence (P04637 whole entry, looked up): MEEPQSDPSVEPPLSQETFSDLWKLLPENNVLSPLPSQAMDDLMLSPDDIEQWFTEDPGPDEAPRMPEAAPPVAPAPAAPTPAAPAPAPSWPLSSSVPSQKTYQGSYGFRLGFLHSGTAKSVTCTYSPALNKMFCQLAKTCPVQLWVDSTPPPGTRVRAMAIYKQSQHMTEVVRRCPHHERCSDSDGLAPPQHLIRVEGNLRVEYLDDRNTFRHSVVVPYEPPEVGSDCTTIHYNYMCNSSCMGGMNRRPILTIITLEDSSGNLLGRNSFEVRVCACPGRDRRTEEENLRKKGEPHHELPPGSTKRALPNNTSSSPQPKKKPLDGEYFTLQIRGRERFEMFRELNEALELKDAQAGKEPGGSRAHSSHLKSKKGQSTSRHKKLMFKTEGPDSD

T-24 [6] = experiment: Cell cycle arrest in human T24 cells assessed as effect on cyclin D expression up to 10 uM after 24 hrs by Western blot analysis; assay type: functional, cell-based; outline: as §1
HepG2 = experiment: Antitumor activity against human HepG2 cells xenografted in BALB/C nude mouse assessed as tumor growth inhibition at 12 mg/kg, ip administered every 2 days for 16 days relative to control; assay type: functional; conditions: read-out: TGI
Outline: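 Male BALB/c nude mice, 6 weeks old, given subcutaneous flank injections of 5 × 10^6 HepG2 cells. Mice with 80−200 mm3 tumors randomized, n = 6 per group, and dosed ip every other day with 6 or 12 mg/kg. Vehicle 5% DMSO in saline; HCPT 6 mg/kg as positive control. Tumor volume (lw²/2) and body weight measured three times weekly.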

T-24 [7] = experiment: Antiproliferative activity against human T24 cells harboring p53 siRNA up to 5 uM after 48 hrs by MTT assay; assay type: functional, cell-based
Outline: (§2)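 T24 cells pre-exposed to p53-siRNA or scrambled RNA for 24 h, then treated with a concentration series for 48 h. Proliferation measured by MTT read at 490 nm, expressed as % of control absorbance.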

T-24 [8] = experiment: Induction of apoptosis in human T24 cells assessed as increase in […] level up to 10 uM after 24 hrs by Western blot analysis; assay type: functional, cell-based
Outline: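 T24 cells (3 × 10^5 per well) grown to 85–95% confluence, then exposed 24 h to 0–10 μM. Whole-cell extracts run on SDS-PAGE and blotted to nitrocellulose. Probed with the indicated antibodies and AP-linked anti-rabbit IgG, with ECL detection. Blots stripped and reprobed for β-actin as loading control.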

Escherichia coli [9] = experiment: Induction of conformational change in Escherichia coli pBR322 DNA at 1 to 10 uM after 1 hr by DNA relaxation assay
Outline: (§3)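 Plasmid pBR322 incubated 1 h with 1–10 μM in 5 mM Tris-HCl, 50 mM NaCl, pH 7.2. Samples run on 1.5% agarose and stained with 0.5 μg/mL ethidium bromide. Lane controls: 1% DMSO (negative) and ethidium bromide (positive).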

T-24 [10] = experiment: Antiproliferative activity against human T24 cells harboring scRNA after 48 hrs by MTT assay; assay type: functional, cell-based; outline: as §2
T-24 [11] = experiment: Induction of apoptosis in human T24 cells assessed as live cells at 1 uM by Annexin V-FITC/propidium iodide based flow cytometric analysis (reference value: 89.5%); assay type: functional
T-24 [12] = experiment: Induction of apoptosis in human T24 cells assessed as activation of caspase-3 at 10 uM by FITC-DEVD-FMK based flow cytometric analysis (reference value: 2.8%)
T-24 [13] = experiment: Induction of apoptosis in human T24 cells assessed as late apoptotic cells at 10 uM by Annexin V-FITC/propidium iodide based flow cytometric analysis (reference value: 0.193%); assay type: functional
J82 [14] = experiment: Cell cycle arrest in human J82 cells assessed as accumulation at G1 phase at 1 uM after 48 hrs by propidium iodide staining based FACS analysis (reference value: 42.29 %); assay type: functional
Outline: (§4)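 Cells treated with 1−10 μM for 48 h, trypsinized, and fixed in 70% ethanol. Stained with 50 μg/mL propidium iodide and phase distribution analyzed by flow cytometry. Mean ± SD from three independent measurements.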

T-24 [15] = experiment: Effect on Bcl-2 expression in human T24 cells up to 10 uM after 24 hrs by Western blot analysis; assay type: functional, cell-based; outline: as §1
T-24 [16] = experiment: Induction of apoptosis in human T24 cells assessed as live cells at 5 uM by Annexin V-FITC/propidium iodide based flow cytometric analysis (reference value: 89.5%); assay type: functional
T-24 [17] = experiment: Effect on cell cycle distribution in human T24 cells assessed as live cells at 1 uM after 1 hr by Annexin V-FITC/propidium iodide staining based FACS analysis (reference value: 98.3%); assay type: functional
T-24 [18] = experiment: Antitumor activity against human T24 cells xenografted in BALB/C nude mouse assessed as tumor growth inhibition at 12 mg/kg, ip administered every 2 days for 16 days relative to control; assay type: functional; conditions: T-24, ip, read-out: TGI
T-24 [19] = experiment: Effect on cell cycle distribution in human T24 cells assessed as early apoptotic cells at 10 uM after 1 hr by Annexin V-FITC/propidium iodide staining based FACS analysis relative to control; assay type: functional
J82 [20] = experiment: Cell cycle arrest in human J82 cells assessed as accumulation at S phase at 5 uM after 48 hrs by propidium iodide staining based FACS analysis (reference value: 46.79 %); assay type: functional; outline: as §4
T-24 [21] = experiment: Induction of apoptosis in human T24 cells assessed as activation of caspase-3 at 5 uM by FITC-DEVD-FMK based flow cytometric analysis (reference value: 2.8%)
T-24 [22] = experiment: Cell cycle arrest in human T24 cells assessed as accumulation at S/G2 phase at 1 to 10 uM after 48 hrs by propidium iodide staining based FACS analysis; assay type: functional; outline: as §4
T-24 [23] = experiment: Effect on Bcl-Xl expression in human T24 cells up to 10 uM after 24 hrs by Western blot analysis; assay type: functional, cell-based; outline: as §1
Escherichia coli [24] = experiment: Induction of DNA damage in Escherichia coli pBR322 DNA assessed as effect on mobility rate at 1 to 10 uM after 1 hr by DNA relaxation assay; outline: as §3
Mus musculus = experiment: Induction of phospho-p53 expression in BALB/C nude mouse xenografted with human T24 cells at 6 to 12 mg/kg, ip administered every 2 days for 16 days by immunoblot analysis
T-24 [25] = experiment: Effect on cell cycle distribution in human T24 cells assessed as late necrotic cells at 10 uM after 1 hr by Annexin V-FITC/propidium iodide staining based FACS analysis (reference value: 1.71%); assay type: functional
T-24 [26] = experiment: Cell cycle arrest in human T24 cells assessed as effect on CDK4 expression up to 10 uM after 24 hrs by Western blot analysis; assay type: functional, cell-based; outline: as §1

Activity [5]: Dose-dependent effect
Activity (Escherichia coli [9]): inactive
SMILES: CN(C)CCNc1nn2c(=O)c3cc(Br)ccc3nc2c2ccccc12
Activity (T-24 [1]): 8.1%
Activity (T-24 [2]): 5.29%
Activity (T-24 [3]): inactive
Activity (T-24 [4]): 6.77%
Activity (T-24 [6]): inactive
inhibition in vivo at 12 mg/kg (HepG2): 61.3%
Activity (T-24 [7]): inactive
Activity (T-24 [8]): Active
Activity (T-24 [10]): Dose-dependent effect
Activity (T-24 [11]): 83.7%
Activity (T-24 [12]): 50%
Activity (T-24 [13]): 40.7%
Activity (J82 [14]): 48.49%
Activity (T-24 [15]): inactive
Activity (T-24 [16]): 62.8%
Activity (T-24 [17]): 93.5%
inhibition in vivo at 12 mg/kg (T-24 [18]): 54.2%
Activity (T-24 [19]): 0%
Activity (J82 [20]): 44.01%
Activity (T-24 [21]): 17.6%
Activity (T-24 [22]): Active
Activity (T-24 [23]): inactive
Activity (Escherichia coli [24]): inactive
Activity (Mus musculus): Active
Activity (T-24 [25]): 13.4%
Activity (T-24 [26]): inactive
